The list is not random: actives were taken first. Their share in the collection is about 0.7%.
NPR2 activator: GC-B (human) receptor activation; HEK293-GC-B cells, CNP EC30, cGMP TR-FRET; 0% at EC30 CNP, 100% saturating CNP; activation, % at 10 µM; 0.11% of 370,000 active; AID 1920062;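 active = activation at 10 µM reaching about 35% in either raw or pattern-adjusted values, limit read from the data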
Target sequence (P20594 whole entry, looked up): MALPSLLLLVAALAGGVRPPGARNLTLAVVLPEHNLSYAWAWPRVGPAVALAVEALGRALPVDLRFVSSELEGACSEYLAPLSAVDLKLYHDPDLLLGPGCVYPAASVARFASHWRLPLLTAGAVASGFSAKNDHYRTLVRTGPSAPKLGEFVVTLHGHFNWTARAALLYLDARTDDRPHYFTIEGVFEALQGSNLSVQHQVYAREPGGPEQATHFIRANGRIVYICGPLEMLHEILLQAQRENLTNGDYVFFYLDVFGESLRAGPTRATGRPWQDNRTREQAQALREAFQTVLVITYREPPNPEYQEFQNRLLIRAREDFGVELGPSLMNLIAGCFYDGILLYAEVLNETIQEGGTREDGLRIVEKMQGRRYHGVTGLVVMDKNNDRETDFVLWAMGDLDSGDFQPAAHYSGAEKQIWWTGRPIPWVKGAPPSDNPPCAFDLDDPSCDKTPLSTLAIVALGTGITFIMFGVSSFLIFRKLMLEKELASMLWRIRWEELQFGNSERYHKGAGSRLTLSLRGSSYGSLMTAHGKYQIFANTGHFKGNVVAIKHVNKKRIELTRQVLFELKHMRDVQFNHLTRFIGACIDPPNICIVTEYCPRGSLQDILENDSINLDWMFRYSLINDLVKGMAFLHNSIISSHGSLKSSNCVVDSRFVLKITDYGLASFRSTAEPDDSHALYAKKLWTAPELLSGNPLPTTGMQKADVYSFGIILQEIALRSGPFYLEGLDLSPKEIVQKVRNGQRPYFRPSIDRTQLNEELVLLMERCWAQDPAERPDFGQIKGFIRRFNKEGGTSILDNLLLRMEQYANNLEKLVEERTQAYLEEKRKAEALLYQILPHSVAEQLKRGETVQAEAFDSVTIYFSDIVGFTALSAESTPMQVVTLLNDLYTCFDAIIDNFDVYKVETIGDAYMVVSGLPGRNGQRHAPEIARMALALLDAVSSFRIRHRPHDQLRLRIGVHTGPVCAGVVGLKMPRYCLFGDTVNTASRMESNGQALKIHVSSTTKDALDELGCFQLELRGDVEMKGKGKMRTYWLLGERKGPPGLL
Vif inh: HIV Vif inhibition; HEK293T cells, Vif self-association by quenched fluorescence, imaging, 24 h; 0.35% of 340,000 active; inhibition, % at 7.49 µM; AID 602346; in the data active = inhibition above about 50%, passing the limit was not always enough
GC-A act: GC-A (human) enzyme activation; P16066; HEK293 GC-A cells, cGMP TR-FRET, EC30 ANP; 0% at EC30 ANP, 100% saturating ANP; activation, % at 10 µM; 0.14% of 370,000 active; AID 1671463; in the data active = activation above about 40%
CaV13 FRET inh: Disruptors of the CACNA1D IQ motif to Ca2+-dependent inactivation inhibitor domain association, primary screening, Förster resonance energy transfer in intact living …; inhibition, % at 12.3 µM; HEK cells, CFP/YFP FRET ICDI-IQ, plate reader, 10 min; percent FRET-ratio fall versus neutral wells; 0.098% of 340,000 active;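 active = mean replicate inhibition of at least 30% and at least 1% of replicates passing that level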;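 also: 0% = median of the neutral control wells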
Xi reactivation: X-chromosome reactivation activator. XiGFP mouse fibroblasts, % GFP-positive cells imaging, 3 d; cells co-treated with 5-aza-dC sensitizer; scaled so ellipticine positive control = 100%. 0.055% of 360,000 active. activation, % at 7.58 µM;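 active = mean normalized replicate activation at least 10% and every replicate at or above 10%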;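 also: 0% = median of on-plate neutral control wells and 100% = ellipticine 6 µM median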
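System: 68-5-11 XiGFP fibroblast line | Buffer or medium: DMEM containing 5-aza-dC | Compound: Single point | Times: Compounds 3 days, fix/stain 15 min at room temperature | Benchmarks: Positive control ellipticine, 6 µM final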
N-glyco inh: N-linked glycosylation inhibition; 0.23% of 360,000 active; D54 ERlucT glycosylation luciferase reporter, 24 h; percent of 100 nM tunicamycin response; AID 588692; reporter increase, % at 12.5 µM;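 active = mean luciferase reporter signal, scaled so untreated is 0 and the glycosylation-blocking control 100, at or above a set limit in every replicate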;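 also: luciferase carries N-glycosylation sites so blocking glycosylation raises the light; 0% = median of neutral control wells and 100% = median of 100 nM tunicamycin wells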
Starred values were filed as active, the others as inactive; ? = inconclusive; · = no result shown.

SMILES | NPR2 activator | Vif inh | GC-A act | CaV13 FRET inh | Xi reactivation | N-glyco inh
CC(Oc1ccc2c(c1)c1ccnc3c4ccccc4c(=O)n2c13)C(=O)NCCN1CCOCC1 (stereo not drawn) | 5 | -20 | 21 | · | · | 74*
O=C(Nc1nc2c(F)cc(F)cc2s1)C1CCN(C(=O)c2ccc(F)cc2)CC1 | -7 | -1 | 68* | -6 | 0 | 0
C[C@@H]1CCCCO[C@H](CN(C)C(=O)C2CCCCC2)[C@H](C)CN([C@@H](C)CO)C(=O)c2cc(NC(=O)Nc3ccccc3)ccc2O1 | · | · | · | · | 0 | ·
Cc1cc(-n2c(=O)c(C#N)cc3c(=O)n4cccc(C)c4nc32)no1 | -7 | -9 | 10 | 43* | · | 1
Fc1ccc(-c2nc3ccccn3c2NCc2ccc3c(c2)OCO3)cc1 | 2 | -9 | 4 | 49* | 0 | 1
COc1cc(C=C(c2nc3ccccc3s2)c2nc3ccccc3s2)ccc1O | -2 | -13 | -4 | -12 | 0 | 5
Cn1nnnc1Sc1ncnc2scc(-c3ccc(F)cc3)c12 | 9 | 52* | 7 | -6 | · | -14
O=C(Cc1ccccc1)Nc1ccc2c(c1)C(=O)N(CC1CCCO1)C2=O (stereo not drawn) | -1 | 50* | 3 | -7 | 0 | 2
CCc1ccc(Nc2nnc(SC3CCOC3=O)s2)cc1 (stereo not drawn) | 1 | 25 | 48* | -3 | 0 | 2
CC1(C)Cc2c(c(N3CCOCC3)nc3sc4c(NCc5ccccc5)nnnc4c23)CS1 | 50* | 4 | 47* | -9 | · | -1
c1ccc(-c2cn3nc(-c4ccccc4)c(-c4ccccc4)nc3n2)cc1 | 2 | 157* | 6 | 5 | · | -4
CN(C)S(=O)(=O)c1ccc(N2CCCC2)c(C(=O)Nc2ccccc2Br)c1 | 11 | 10 | 1 | -6 | 0 | 0
O=C(NCCc1ccccc1F)c1cc(COc2ccc(F)cc2F)on1 | 4 | -8 | 2 | 7 | 0 | -1
O=C(NCCN1CCOCC1)c1cc(-c2ccccc2)on1 | -1 | 1 | 3 | -4 | · | 13
CC(=O)c1ccc(NC(=O)c2ccc([N+](=O)[O-])o2)cc1 | -2 | 13 | -9 | -20 | 0 | ?
CC(C)CNc1nnnc2c1sc1nc(N3CCOCC3)c3c(c12)CC(C)(C)SC3 | 40* | 6 | 52* | 0 | · | 1
CCOc1cc(/C=C2/C(=O)ON=C2C)ccc1OCc1ccc(F)cc1 | 35* | -2 | 42* | -7 | · | 8
CCc1cccc(CC)c1NC(=O)CN1C2CCCC1CC(NC(=O)Nc1cccc(OC)c1)C2 (stereo not drawn) | 5 | 0 | -1 | -2 | 0 | 39*
C[C@@H]1CCCCO[C@H](CN(C)S(=O)(=O)c2cccs2)[C@H](C)CN([C@H](C)CO)C(=O)c2cc(NS(=O)(=O)c3ccccc3)ccc2O1 | · | · | · | · | 0 | ·
COC(=O)/C(C(C)=O)=C(/C=C/C=C/N(C)C)N(C)C | 1 | 9 | -1 | -8 | · | 1
Cc1cc(F)cc(C)c1Cn1cnc2c(cnn2C(C)(C)C)c1=O | 0 | -6 | 0 | -4 | 0 | -5
NCCOc1ccccc1-c1ccccc1 | -8 | 50* | -4 | 0 | · | -1
Cc1ccc(NC(=O)COc2ccc(-c3nnco3)cc2)cc1S(=O)(=O)N1CCOCC1 | -2 | -5 | -1 | -7 | 23* | -1
O=C(O)CSc1ncnc2c1oc1ccccc12 | 3 | 16 | 3 | -4 | · | 1
O=[N+]([O-])c1ccccc1CNc1ccc(F)c(Cl)c1 | -2 | -4 | -6 | -3 | 0 | -2
COc1cccc(-c2csc(N3CCN(C(=O)Nc4ccccc4OC)CC3)n2)c1 | 4 | 122* | 0 | -7 | · | -1
COC(=O)c1ccc2c(=O)n(Cc3ccco3)c(SCC(=O)Nc3ccccc3Cl)nc2c1 | 7 | 1 | -3 | · | · | -5
CCOC(=O)/C=C/C(=O)Nc1cc(S(=O)(=O)Nc2ccc(OC)cc2)ccc1N1CCOCC1 | -7 | 100* | 1 | -6 | 0 | -4
